Measurements: ChEMBL document CHEMBL1149461, “Synthesis and structure-activity relationship studies of CD4 down-modulating cyclotriazadisulfonamide (CADA) analogues” (J Med Chem, 2006)

Key:
[1] = tested on: Human immunodeficiency virus 1; experiment: Antiviral activity against HIV1 NL4.3 in MT4 cells; format: functional, organism-based; details: Human immunodeficiency virus 1, NL4.3, MT4
[2] = tested on: MT4; experiment: Cytotoxicity against MT4 cells; format: functional; details: Homo sapiens
[3] = tested on: MT4; experiment: Inhibition of CD4 antigen expression in MT4 cells; format: functional, cell-based; details: Homo sapiens
In short: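 MT-4 cells were labelled with FITC-conjugated anti-CD4 mAb to read surface CD4 by mean fluorescence intensity. IC50 is the concentration giving 50% loss of cell-surface CD4. Top concentrations tested were 15 or 75 µM. Where 50% reduction was not reached, the value is reported as a lower limit based on the highest concentration used.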

SMILES | IC50 [1] | CC50 [2] | IC50 ([3]; read-out: IC50) | IC50 ([3]; read-out: Log IC50 (converted))
C=C1CN(S(=O)(=O)c2ccc(C)cc2)CCCN(Cc2ccccc2)CCCN(S(=O)(=O)c2cccc3c(N(C)C)cccc23)C1 | 9.5 µM | > 75 µM | 1.3 µM | 1.29 µM
C=C1CN(S(=O)(=O)c2ccc(OC)cc2)CCCNCCCN(S(=O)(=O)c2ccc(OC)cc2)C1 | 6.3 µM | 43 µM | 5.3 µM | 5.25 µM
C=C1CN(S(=O)(=O)c2ccc(Br)cc2)CCCN(C(=O)OCC)CCCN(S(=O)(=O)c2ccc(Br)cc2)C1 | – | 29 µM | 12.4 µM | 12.3 µM

Second part, led by results:

IC50 [1] | SMILES | CC50 [2] | IC50 ([3]; read-out: IC50) | IC50 ([3]; read-out: Log IC50 (converted))
0.63 µM | C=C1CN(S(=O)(=O)c2ccc(OC)cc2)CCCN(CCC(C)C)CCCN(S(=O)(=O)c2ccc(OC)cc2)C1 | 53 µM | 0.29 µM | 0.288 µM
0.62 µM | C=C1CN(S(=O)(=O)c2ccc(OC)cc2)CCCN(Cc2ccccc2)CCCN(S(=O)(=O)c2ccc(OC)cc2)C1 | 26 µM | 0.22 µM | 0.219 µM
1.8 µM | C=C1CN(S(=O)(=O)c2ccc(C)cc2)CCCN(CC2CCCCC2)CCCN(S(=O)(=O)c2cccc3c(N(C)C)cccc23)C1 | 49 µM | 0.61 µM | 0.617 µM
